Assay results taken from publication PMC4763880 (Molecular Biosystems, 2016).
Square brackets hold non-standard residues; d marks the D form. Ends that are not written are not given here. * marks the point of attachment. MethylRed = CN(C)c1ccc(/N=N/c2ccccc2C(=O)*)cc1; Dnp = O=[N+]([O-])c1ccc(*)c([N+](=O)[O-])c1; AFC = O=c1cc(C(F)(F)F)c2ccc(N*)cc2o1; Mca = COc1ccc2c(CC(=O)*)cc(=O)oc2c1; Ahx = NCCCCCC(=O)O

T1: recombinant human caspase-7 (Homo sapiens, UniProt P55210)
T1 sequence (P55210 24-198 limits assumed): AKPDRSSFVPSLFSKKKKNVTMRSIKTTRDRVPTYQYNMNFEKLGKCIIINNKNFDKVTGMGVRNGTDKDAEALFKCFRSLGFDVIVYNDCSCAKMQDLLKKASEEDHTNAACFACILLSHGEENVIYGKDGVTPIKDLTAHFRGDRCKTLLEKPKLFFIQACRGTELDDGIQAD
T1 sequence (P55210 207-303 limits assumed): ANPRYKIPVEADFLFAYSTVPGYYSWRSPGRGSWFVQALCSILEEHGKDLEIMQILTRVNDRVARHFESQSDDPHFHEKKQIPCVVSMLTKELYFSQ

T2: human recombinant caspase-7 (human) (UniProt P55210)
T2 sequence: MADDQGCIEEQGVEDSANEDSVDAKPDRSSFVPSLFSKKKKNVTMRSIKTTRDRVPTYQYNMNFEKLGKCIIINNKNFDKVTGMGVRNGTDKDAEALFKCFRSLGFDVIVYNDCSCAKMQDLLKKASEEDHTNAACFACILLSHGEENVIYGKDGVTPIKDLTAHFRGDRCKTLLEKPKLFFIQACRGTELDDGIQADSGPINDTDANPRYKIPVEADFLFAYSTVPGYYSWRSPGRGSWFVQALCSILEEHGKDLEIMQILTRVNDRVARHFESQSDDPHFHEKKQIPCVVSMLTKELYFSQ

T3: human recombinant caspase-3 (human) (UniProt P42574)
T3 sequence: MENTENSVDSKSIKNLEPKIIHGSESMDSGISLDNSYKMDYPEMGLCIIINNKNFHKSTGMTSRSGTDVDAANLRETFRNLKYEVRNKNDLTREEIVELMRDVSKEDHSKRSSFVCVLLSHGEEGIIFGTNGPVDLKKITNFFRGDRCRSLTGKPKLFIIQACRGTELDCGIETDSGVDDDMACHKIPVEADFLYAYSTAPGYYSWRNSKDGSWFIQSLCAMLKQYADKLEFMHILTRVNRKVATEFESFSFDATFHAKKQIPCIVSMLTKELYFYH


Columns and labels:
[1] = molecular target: T1, recombinant human caspase-7; experiment: Kinetic assay; type: biochemical; settings: caspase-7 15 nM; pH 7.5 caspase buffer; n = 3
Outline: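 Human recombinant enzyme was incubated with internally quenched FRET substrates, FAM-Ahx-Asp-Glu-X2-Asp-X1′-(Ahx)-Lys(MR)-NH2. X2 was Val or Pro; X1′ was Gly, Ala, Ser or absent. The donor was 5(6)-carboxyfluorescein (Ex/Em 492/517 nm) and the quencher methyl red. Cleavage between Asp and X1′ relieves quenching. KM and kcat were determined for each substrate, and catalytic efficiency taken as kcat/KM.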

caspase-3 = experiment: Screen of time-dependent fluorescence activation with caspase-3; type: biochemical, human; settings: caspase-3 15 nM; for Activation with caspase-3 in preliminary screen (in words): substrate 2.5, 5 and 10 μM, 0-40 min, n = 3 (Fig. S1)
[2] = molecular target: T2, human recombinant caspase-7 (human)
[3] = molecular target: T3, human recombinant caspase-3 (human)

Row | Molecule | Caspase-7 k cat/K M (catalytic efficiency) [1] [μM^–1 min^–1] | also measured
1 | MCA-Asp-Glu-Val-Asp-Ala-Pro-Lys-DNP [reference compound] | 0.4 | 
2 | Substrate 6: FRET substrate of the template; X2 Pro, X1′ Gly, spacer Ahx ({5(6)‑carboxyfluorescein-Ahx}-DEPDG[Ahx]K(MethylRed)-NH2) | 8.4 | 
3 | Substrate 2: FRET substrate of the template; X2 Pro, X1′ Ala, no spacer ({5(6)‑carboxyfluorescein-Ahx}-DEPDAK(MethylRed)-NH2) |  | Activation with caspase-3 in preliminary screen (in words) (caspase-3): reduced activation
4 | Substrate 3: FRET substrate of the template; X2 Pro, X1′ Ser, no spacer ({5(6)‑carboxyfluorescein-Ahx}-DEPDSK(MethylRed)-NH2) |  | Activation with caspase-3 in preliminary screen (in words) (caspase-3): reduced activation
5 | Substrate 10: FRET substrate of the template; X2 Pro, X1′ Ser, spacer Ahx ({5(6)‑carboxyfluorescein-Ahx}-DEPDS[Ahx]K(MethylRed)-NH2) | 0.5 | Activation with caspase-3 in preliminary screen (in words) (caspase-3): activity was restored
6 | Substrate 8: FRET substrate of the template; X2 Pro, X1′ Ala, spacer Ahx ({5(6)‑carboxyfluorescein-Ahx}-DEPDA[Ahx]K(MethylRed)-NH2) | 0.14 | Activation with caspase-3 in preliminary screen (in words) (caspase-3): activity was restored
7 | Substrate 7: FRET substrate of the template; X2 Val, X1′ Gly, spacer Ahx ({5(6)‑carboxyfluorescein-Ahx}-DEVDG[Ahx]K(MethylRed)-NH2) | 3.9 | 
8 | Substrate 5: FRET substrate of the template; X2 Pro, no X1′, spacer Ahx ({5(6)‑carboxyfluorescein-Ahx}-DEPD[Ahx]K(MethylRed)-NH2) | 3.5 | 
9 | Substrate 1: FRET substrate FAM-Ahx-Asp-Glu-X2-Asp-X1′-spacer-Lys(MR)-NH2; X2 Val, X1′ Gly, no spacer ({5(6)‑carboxyfluorescein-Ahx}-DEVDGK(MethylRed)-NH2) | 8.6 | 
10 | Substrate 4: FRET substrate of the template; X2 Val, no X1′, spacer Ahx ({5(6)‑carboxyfluorescein-Ahx}-DEVD[Ahx]K(MethylRed)-NH2) | 3.4 | 
11 | Ac-Asp-Glu-Val-Asp-AFC [reference compound] | 1.1 | 
12 | Substrate 11: FRET substrate of the template; X2 Val, X1′ Ser, spacer Ahx ({5(6)‑carboxyfluorescein-Ahx}-DEVDS[Ahx]K(MethylRed)-NH2) | 2.4 | 
13 | Substrate 9: FRET substrate of the template; X2 Val, X1′ Ala, spacer Ahx ({5(6)‑carboxyfluorescein-Ahx}-DEVDA[Ahx]K(MethylRed)-NH2) | 3.2 | Fold higher increase in fluorescence than Ac-Asp-Glu-Val-Asp-AFC (AFC) (caspase-3; all substrates at 20 μM, n = 3 (Fig. S2)): 3 fold
14 | Ac-DEVD-{AFC} [Ac-Asp-Glu-Val-Asp-AFC] |  | K M (μM) of cleavage of the fluorogenic substrate by caspase-7 [2]: 10.8 µM; K M (μM) of cleavage of the fluorogenic substrate by caspase-3 [3]: 9.8 µM
15 | Mca-DEVDAPK(Dnp) [MCA-Asp-Glu-Val-Asp-Ala-Pro-Lys-DNP] |  | K M (μM) of cleavage of the fluorogenic substrate by caspase-7 [2]: 15.1 µM; K M (μM) of cleavage of the fluorogenic substrate by caspase-3 [3]: 13.5 µM
